Data as given in ChEMBL document CHEMBL1122796, “Synthesis and antihypertensive activity of 6,7-disubstituted trans-4-amino-3,4-dihydro-2,2-dimethyl-2H-1-benzopyran-3-ols” (1984).

Tests used:
Type in all cases: functional
Rattus norvegicus [1] = assay: Compound was evaluated for oral antihypertensive activity in spontaneously hypertensive rats at 0.3 mg/kg peroral administration
Procedure, shortened: (§1)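 Conscious spontaneously hypertensive rats (Okamoto-derived, 14-24 weeks old, systolic BP ≥180 mmHg), usually six per compound. Dosed orally by needle into the esophagus as a solution or suspension in 1% w/v methylcellulose; doses as free base. Systolic BP measured by tail cuff, restrained at 33.5 ± 0.5 °C, each reading a mean of ≥6 recordings, predose and at 1-6 h.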

Rattus norvegicus [2] = assay: Compound was evaluated for oral antihypertensive activity in spontaneously hypertensive rats at 1 mg/kg peroral administration; procedure, shortened: as §1
Rattus norvegicus [3] = assay: Compound was evaluated for oral antihypertensive activity in spontaneously hypertensive rats at 10 mg/kg peroral administration; procedure, shortened: as §1
Rattus norvegicus [4] = assay: Compound was evaluated for oral antihypertensive activity in spontaneously hypertensive rats at 3 mg/kg peroral administration; procedure, shortened: as §1
Rattus norvegicus [5] = assay: Compound was evaluated for oral antihypertensive activity in spontaneously hypertensive rats at 0.01 mg/kg peroral administration; procedure, shortened: as §1
Rattus norvegicus [6] = assay: Compound was evaluated for oral antihypertensive activity in spontaneously hypertensive rats at 0.03 mg/kg peroral administration; procedure, shortened: as §1
Rattus norvegicus [7] = assay: Compound was evaluated for oral antihypertensive activity in spontaneously hypertensive rats at 0.1 mg/kg peroral administration; procedure, shortened: as §1
Rattus norvegicus [8] = assay: Compound was evaluated for antihypertensive activity in deoxy-corticosterone acetate (DOCA) treated hypertensive rats at 0.3 mg/kg peroral administration; settings: route oral
Rattus norvegicus [9] = assay: Compound was evaluated for antihypertensive activity in deoxy-corticosterone acetate (DOCA) treated hypertensive rats at 1 mg/kg peroral administration; settings: route oral
Rattus norvegicus [10] = assay: Compound was evaluated for antihypertensive activity in deoxy-corticosterone acetate (DOCA) treated hypertensive rats at 100 mg/kg peroral administration; settings: route oral
Rattus norvegicus [11] = assay: Compound was evaluated for antihypertensive activity in deoxy-corticosterone acetate (DOCA) treated hypertensive rats at 10 mg/kg peroral administration; settings: route oral
Rattus norvegicus [12] = assay: Compound was evaluated for oral antihypertensive activity in spontaneously hypertensive rats at 100 mg/kg peroral administration; procedure, shortened: as §1
Rattus norvegicus [13] = assay: Compound was evaluated for antihypertensive activity in deoxy-corticosterone acetate (DOCA) treated hypertensive rats at 3 mg/kg peroral administration; settings: route oral

| SMILES | Max fall in blood pressure (Rattus norvegicus [1]) [mmHg] | Max fall in blood pressure (Rattus norvegicus [2]) [mmHg] | Max fall in blood pressure (Rattus norvegicus [3]) [mmHg] | Max fall in blood pressure (Rattus norvegicus [7]) [mmHg] | Max fall in blood pressure (Rattus norvegicus [9]) [mmHg] | also measured |
| --- | --- | --- | --- | --- | --- | --- |
| CC(=O)Nc1cc2c(cc1C(N)=O)[C@@H](N1CCCCC1)[C@H](O)C(C)(C)O2 | 34 | 50 |  |  |  |  |
| CC(=O)Nc1cc2c(cc1[N+](=O)[O-])OC(C)(C)[C@@H](O)[C@@H]2N1CCCCC1 |  |  | 89 |  |  | Max fall in blood pressure (Rattus norvegicus [4]): 44 mmHg |
| CC1(C)Oc2cc(N)c([N+](=O)[O-])cc2[C@@H](N2CCCCC2)[C@@H]1O | 111 |  |  | 110 |  | Max fall in blood pressure (Rattus norvegicus [5]): 14 mmHg; Max fall in blood pressure (Rattus norvegicus [6]): 71 mmHg |
| CC1(C)Oc2cc([N+](=O)[O-])c(N)cc2[C@@H](N2CCCCC2)[C@@H]1O | 42 | 67 |  |  |  |  |
| CC(=O)Nc1cc2c(cc1C#N)[C@@H](N1CCCC1)[C@H](O)C(C)(C)O2 | 149 |  |  | 36 |  |  |
| CC(=O)Nc1cc2c(cc1[N+](=O)[O-])OC(C)(C)[C@@H](O)[C@@H]2N1CCCC1 |  |  | 99 |  |  | Max fall in blood pressure (Rattus norvegicus [4]): 25 mmHg |
| CC1(C)Oc2cc([N+](=O)[O-])c(N)cc2[C@@H](N2CCCC2)[C@@H]1O | 83 | 71 |  | 22 |  |  |
| CC1(C)Oc2ccc(C#N)cc2C(N2CCCC2)[C@@H]1O.CS(=O)(=O)O (some centres not stated) | 41 | 61 |  |  | 43 | Max fall in blood pressure (Rattus norvegicus [8]): 15 mmHg |
| CC1(C)Oc2cc(N)c(C#N)cc2[C@@H](N2CCCC2)[C@@H]1O | 115 |  |  | 54 |  | Max fall in blood pressure (Rattus norvegicus [6]): 40 mmHg |
| CC(=O)Nc1cc2c(cc1[N+](=O)[O-])[C@@H](N1CCCCC1)[C@H](O)C(C)(C)O2 | 108 |  |  | 78 |  |  |
| CC1(C)Oc2cc(N)c([N+](=O)[O-])cc2[C@@H](N2CCCC2)[C@@H]1O |  |  |  | 122 |  | Max fall in blood pressure (Rattus norvegicus [6]): 47 mmHg |
| CC1(C)Oc2ccc(N)cc2C(N2CCCC2)[C@@H]1O.CS(=O)(=O)O (some centres not stated) |  |  | -10 |  | 6 |  |
| CC1(C)Oc2ccc([N+](=O)[O-])cc2C(N2CCCC2)[C@@H]1O.Cl (some centres not stated) | 32 | 52 |  |  | 52 |  |
| CC(=O)Nc1ccc2c(c1)C(N1CCCCC1)[C@H](O)C(C)(C)O2.Cl (some centres not stated) |  |  | 19 |  |  | Max fall in blood pressure (Rattus norvegicus [10]): 4 mmHg; Max fall in blood pressure (Rattus norvegicus [11]): 6 mmHg; Max fall in blood pressure (Rattus norvegicus [12]): 42 mmHg |
| CC1(C)Oc2cc([N+](=O)[O-])ccc2C(N2CCCC2)[C@@H]1O.Cl (some centres not stated) | 17 | 83 |  |  | 44 | Max fall in blood pressure (Rattus norvegicus [13]): 90 mmHg |
| CC1(C)Oc2ccc(C(N)=O)cc2C(N2CCCCC2)[C@@H]1O.Cl (some centres not stated) |  | 24 | 109 |  | 9 | Max fall in blood pressure (Rattus norvegicus [4]): 76 mmHg |
| Cl.NNc1nncc2ccccc12 [HYDRALAZINE HYDROCHLORIDE] |  | 42 | 89 |  | 32 | Max fall in blood pressure (Rattus norvegicus [13]): 65 mmHg; Max fall in blood pressure (Rattus norvegicus [4]): 51 mmHg; Max fall in blood pressure (Rattus norvegicus [11]): 113 mmHg |
| COC(=O)C1=C(C)NC(C)=C(C(=O)OC)C1c1ccccc1[N+](=O)[O-] [NIFEDIPINE] | 13 | 30 |  |  | 33 | Max fall in blood pressure (Rattus norvegicus [8]): 20 mmHg; Max fall in blood pressure (Rattus norvegicus [13]): 51 mmHg; Max fall in blood pressure (Rattus norvegicus [4]): 62 mmHg |
